Measured values gathered from unrelated publications.
Lines come from different studies, so protocols differ.
Target: Myosin-IIIb (MYO3B, Homo sapiens, UniProt Q8WXR4)
One construct used (Q8WXR4 1-1341): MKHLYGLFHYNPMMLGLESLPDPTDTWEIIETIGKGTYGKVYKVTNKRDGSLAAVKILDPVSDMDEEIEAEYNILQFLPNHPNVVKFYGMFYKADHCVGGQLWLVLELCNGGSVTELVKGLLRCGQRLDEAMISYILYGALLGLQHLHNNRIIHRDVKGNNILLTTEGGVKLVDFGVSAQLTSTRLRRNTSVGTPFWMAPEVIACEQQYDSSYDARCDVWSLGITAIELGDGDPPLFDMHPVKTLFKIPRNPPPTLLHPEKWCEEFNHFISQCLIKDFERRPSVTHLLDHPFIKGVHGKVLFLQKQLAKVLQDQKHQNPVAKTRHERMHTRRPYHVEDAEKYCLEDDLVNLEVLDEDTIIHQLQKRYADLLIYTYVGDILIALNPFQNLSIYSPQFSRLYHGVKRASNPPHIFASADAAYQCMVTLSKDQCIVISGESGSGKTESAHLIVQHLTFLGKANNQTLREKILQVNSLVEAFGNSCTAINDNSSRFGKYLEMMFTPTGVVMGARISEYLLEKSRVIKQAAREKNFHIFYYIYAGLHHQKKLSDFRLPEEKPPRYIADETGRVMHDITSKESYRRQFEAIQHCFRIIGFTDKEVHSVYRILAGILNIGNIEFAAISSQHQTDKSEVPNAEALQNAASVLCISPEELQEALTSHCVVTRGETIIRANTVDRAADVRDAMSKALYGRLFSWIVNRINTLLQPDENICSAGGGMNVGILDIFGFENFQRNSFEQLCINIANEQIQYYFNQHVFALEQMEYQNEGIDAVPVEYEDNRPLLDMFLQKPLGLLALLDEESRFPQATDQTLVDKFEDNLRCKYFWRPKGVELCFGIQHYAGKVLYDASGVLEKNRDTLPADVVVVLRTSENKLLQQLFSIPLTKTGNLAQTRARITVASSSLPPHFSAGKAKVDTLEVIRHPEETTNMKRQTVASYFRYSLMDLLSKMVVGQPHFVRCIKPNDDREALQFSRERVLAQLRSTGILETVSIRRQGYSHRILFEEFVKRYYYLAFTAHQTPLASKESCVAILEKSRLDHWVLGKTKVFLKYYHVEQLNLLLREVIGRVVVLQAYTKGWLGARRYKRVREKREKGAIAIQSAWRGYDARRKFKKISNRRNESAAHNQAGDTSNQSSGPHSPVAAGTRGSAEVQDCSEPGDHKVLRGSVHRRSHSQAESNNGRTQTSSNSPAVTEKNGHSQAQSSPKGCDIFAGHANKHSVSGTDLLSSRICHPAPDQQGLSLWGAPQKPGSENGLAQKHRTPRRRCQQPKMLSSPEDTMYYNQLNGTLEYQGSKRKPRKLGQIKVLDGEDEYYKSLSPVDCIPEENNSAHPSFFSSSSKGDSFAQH

`CSc1cccnc1N1CCN(Cc2nc3ccccc3[nH]2)CC1` has a remaining binding of 100% (binding; competition with immobilised ligand; 1 µM).
With `O=C(O)c1ccc2c3c1cccc3c(=O)n1c3ccccc3nc21` the remaining activity was 96.7% (enzyme activity; inhibitor; 0.5 µM).
For `Cc1ccc(C(=O)Nc2ccc(CN3CCN(C)CC3)c(C(F)(F)F)c2)cc1C#Cc1cnc2cccnn12`, the remaining activity was 79% (enzyme activity; 23.5 nM).
The inhibition of `CN1CCN(C(=O)c2ccc3cc(CCNc4ccnc5ccc(C#N)cc45)ccc3c2)CC1` is reported as > 35% (binding; competition with immobilised ligand; 2 µM).
For `CCN(CC)CCNC(=O)c1c(C)[nH]c(/C=C2\C(=O)Nc3ccc(Cl)cc32)c1C`, the remaining activity was 41.3% (enzyme activity; inhibitor; 0.5 µM).
`Nc1ncnc2occ(-c3ccc(NC(=O)Nc4cc(C(F)(F)F)ccc4F)cc3)c12` gave a remaining signal of 25% (cell-free assay; 20 µM).
`COc1cc(Cl)c(C(=O)N[C@@H](CN[C@H]2CC[C@@H](N)CC2)Cc2ccc(C#N)cc2)cc1-c1ccc(CN[C@H](C)c2ccc(C)cc2)o1` gave a remaining activity of 116% (enzyme activity; inhibitor; 1 µM).
The inhibition of `CN1CC(Oc2cnc(C#N)cc2-c2ccn3nc(NC(=O)C4CC4)cc3c2)C1` is reported as -2% (enzyme activity; inhibitor; 1 µM).
`CCC(=N\O)/C(C)=C/c1ccc(F)cc1` gave a remaining binding of 100% (binding; competition with immobilised ligand; 1 µM).
With `C[S+]([O-])c1ccc(-c2nc(-c3ccncc3)c(-c3ccc(F)cc3)[nH]2)cc1` (centres unmarked) the remaining signal was 104% (cell-free assay; 0.5 µM).
For `O=C(Nc1cnn(-c2csc(C(=O)NC3COC3)c2)c1)Nc1ccccc1Cl`, the remaining activity was 128% (enzyme activity; inhibitor; 5 µM).
With `CC(C)(O)[C@H]1CC[C@H](Nc2ccc3ncc(-c4cccc(C(F)(F)F)c4)n3n2)CC1` the remaining activity was 85.1% (enzyme activity; inhibitor; 1 µM).
With `Cc1sc(C(=O)NC2COC2)cc1-n1cc(NC(=O)Nc2c(F)cccc2Cl)cn1` the remaining activity was 73.5% (enzyme activity; inhibitor; 10 µM).
With `Cn1nc(C(=O)NCc2ccc(C(=O)O)cc2)cc1-c1ccc2[nH]ccc2c1` the remaining binding was 100% (binding; competition with immobilised ligand; 0.1 µM).
